Assay type in all cases: functional
Test [1] has as its system Medicago sativa. Put plainly: Herbicidal activity against Medicago sativa (alfalfa) assessed as inhibition of herb growth at 1.5 kg/ha during postemergence treatment protocol. As to conditions: post-emergence, read-out: GI.
Test [2] concerns Amaranthus retroflexus. Put plainly: Herbicidal activity against Amaranthus retroflexus assessed as inhibition of herb growth at 1.5 kg/ha during preemergence treatment protocol. As to conditions: pre-emergence, read-out: GI.
Test [3] relates to Brassica napus. Put plainly: Herbicidal activity against Brassica napus (oilseed rape) assessed as inhibition of herb growth at 1.5 kg/ha during preemergence treatment protocol. As to conditions: pre-emergence, read-out: GI.
The test system of test [4] is Medicago sativa. Put plainly: Herbicidal activity against Medicago sativa (alfalfa) assessed as inhibition of herb growth at 1.5 kg/ha during preemergence treatment protocol. As to conditions: pre-emergence, read-out: GI.
Test [5] deals with Amaranthus retroflexus. Put plainly: Herbicidal activity against Amaranthus retroflexus assessed as inhibition of herb growth at 1.5 kg/ha during postemergence treatment protocol. As to conditions: post-emergence, read-out: GI.
The subject of test [6] is Digitaria sanguinalis. Kind of test: Herbicidal activity against hairy Digitaria sanguinalis (hairy crabgrass) assessed as inhibition of herb growth at 1.5 kg/ha during preemergence treatment protocol. As to conditions: pre-emergence, read-out: GI.
The subject of test [7] is Brassica napus. Kind of test: Herbicidal activity against Brassica napus (oilseed rape) assessed as inhibition of herb growth at 1.5 kg/ha during postemergence treatment protocol. As to conditions: post-emergence, read-out: GI.
The subject of test [8] is Digitaria sanguinalis. Kind of test: Herbicidal activity against hairy Digitaria sanguinalis (hairy crabgrass) assessed as inhibition of herb growth at 1.5 kg/ha during postemergence treatment protocol. As to conditions: post-emergence, read-out: GI.
In another test the test system is Spinacia oleracea. Kind of test: Inhibition of photosynthetic electron transport in Spinacia oleracea (spinach)isolated chloroplasts assessed as inhibition of Hill reaction. The method, boiled down:
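Chloroplasts from fresh spinach leaves, homogenised in ice-cold pH 7.8 buffer (0.4 M sucrose, 10 mM NaCl, 50 mM Tris-HCl), spun 3 min 120g then 5 min 1000g at 4 °C. Reaction buffer 350 mM NaCl, 10 mM Tris-HCl pH 7.8 with DCPIP; 2 min light (360 µmol m^-2 s^-1), DCPIP reduction at 620 nm. Compounds 0.01 mg/L–0.3 mg/mL in […]/water, ≥triplicate; IC50 by log-linear regression.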

Where [9] appears, read: Spinacia oleracea, read-out: pIC50 (converted).

With `CCOCCOC(=O)/C(C#N)=C(\NCc1cnc(OC)nc1)C(C)C`, the inhibition of growth at 1500 g/ha in the test with Medicago sativa [1] stood at 74%; in the test on Amaranthus retroflexus [2], 22.2%; with Brassica napus [3] it was 0%; in the test with Medicago sativa [4], 57.1%; in the test with Amaranthus retroflexus [5], 3.4%; with Digitaria sanguinalis [6], 46.2%. Also, the inhibition of growth at 1500 g/ha in the test with Brassica napus [7] was 19.4%; with Digitaria sanguinalis [8] it was 52.2%.
Turning to `CCOCCOC(=O)/C(C#N)=C(\NCc1cnc(OCC)nc1)SC`, the inhibition of growth at 1500 g/ha with Medicago sativa [1] was 40.8%; in the test on Amaranthus retroflexus [2], 15.9%; in the test with Brassica napus [3] it was 0%; with Medicago sativa [4] it was 31.1%; in the test on Amaranthus retroflexus [5], 26.4%; in the test on Digitaria sanguinalis [6] it was 12.5%. The inhibition of growth at 1500 g/ha in the test on Brassica napus [7] was 16.1%; with Digitaria sanguinalis [8] it was 8.7%. The IC50 in the test with Spinacia oleracea was 1.45 ppm; with Spinacia oleracea (setting [9]), 1.07 µM.
Regarding `CCOCCOC(=O)/C(C#N)=C(\NCC1CCCO1)SC` (stereo not given), the inhibition of growth at 1500 g/ha worked out at 23.4% in the test with Medicago sativa [1]; 9.5% with Amaranthus retroflexus [2]; 0% with Brassica napus [3]; 21.8% in the test with Medicago sativa [4]; 37.8% in the test on Amaranthus retroflexus [5]; 35.7% in the test on Digitaria sanguinalis [6]. The figures for the inhibition of growth at 1500 g/ha in the test with Brassica napus [7] and in the test on Digitaria sanguinalis [8] were 47.5% and 0%, respectively. Further, the figures for the IC50 in the test with Spinacia oleracea and in the test with Spinacia oleracea (setting [9]) were 27.92 ppm and 20.9 µM, respectively.
`CCOCCOC(=O)/C(C#N)=C(\NCC1CCCO1)C(C)C` (stereo not given): the inhibition of growth at 1500 g/ha in the test on Medicago sativa [1] is 60.5%; in the test on Amaranthus retroflexus [2], 3.2%; with Brassica napus [3], 80%; in the test with Medicago sativa [4], 20.3%; in the test with Amaranthus retroflexus [5] it was 100%; in the test with Digitaria sanguinalis [6] it was 40%. Besides, the inhibition of growth at 1500 g/ha was 97.2% with Brassica napus [7] and 100% in the test with Digitaria sanguinalis [8]. Also, the figures for the IC50 with Spinacia oleracea and with Spinacia oleracea (setting [9]) were 6.874 ppm and 6.92 µM, respectively.
As to `CCOCCOC(=O)/C(C#N)=C(\NCC1CCOC1)C(C)C` (stereo not given), the inhibition of growth at 1500 g/ha in the test on Medicago sativa [1] was 41.3%; with Amaranthus retroflexus [2], 12.6%; in the test with Brassica napus [3], 0%; in the test with Medicago sativa [4] it was 2.3%; with Amaranthus retroflexus [5] it was 37.8%; in the test on Digitaria sanguinalis [6], 0%. Also, the inhibition of growth at 1500 g/ha was 88.2% in the test with Brassica napus [7] and 57.6% in the test with Digitaria sanguinalis [8]. Further, the figures for the IC50 with Spinacia oleracea and in the test with Spinacia oleracea (setting [9]) were 41.4 ppm and 41.7 µM, respectively.
Regarding `CCOCCOC(=O)/C(C#N)=C(\NCc1ccoc1)C(C)C`, the inhibition of growth at 1500 g/ha with Medicago sativa [1] was determined as 13.2%; with Amaranthus retroflexus [2], 22.1%; in the test with Brassica napus [3], 0%; with Medicago sativa [4] it was 10.5%; in the test with Amaranthus retroflexus [5] it was 27.4%; with Digitaria sanguinalis [6], 33.6%. The inhibition of growth at 1500 g/ha in the test on Brassica napus [7] came to 51.9%; in the test with Digitaria sanguinalis [8], 0%. Moreover, the values for the IC50 in the test on Spinacia oleracea and in the test on Spinacia oleracea (setting [9]) were 6.6 ppm and 6.61 µM, respectively.
For the molecule `CCOCCOC(=O)/C(C#N)=C(\NCc1ccc(Cl)nn1)SC`, the inhibition of growth at 1500 g/ha in the test with Medicago sativa [1] was found to be 27.8%; in the test on Amaranthus retroflexus [2], 43.2%; in the test with Brassica napus [3], 12.5%; with Medicago sativa [4] it was 0%; in the test on Amaranthus retroflexus [5] it was 21.8%; with Digitaria sanguinalis [6] it was 0%. For the same molecule, the inhibition of growth at 1500 g/ha stood at 81% in the test on Brassica napus [7] and 28.8% with Digitaria sanguinalis [8]. The values for the IC50 in the test on Spinacia oleracea and in the test with Spinacia oleracea (setting [9]) were 3.99 ppm and 3.98 µM, respectively.
For the molecule `CCOCCOC(=O)/C(C#N)=C(\NCc1ccc(Cl)nn1)C(C)C`, the inhibition of growth at 1500 g/ha turned out to be 31.4% in the test on Medicago sativa [1]; 27% with Amaranthus retroflexus [2]; 59.5% in the test on Brassica napus [3]; 4.5% with Medicago sativa [4]; 91.6% in the test with Amaranthus retroflexus [5]; 10.9% in the test on Digitaria sanguinalis [6]. In addition, the inhibition of growth at 1500 g/ha with Brassica napus [7] came out at 100%; in the test with Digitaria sanguinalis [8] it was 48%. The values for the IC50 with Spinacia oleracea and in the test on Spinacia oleracea (setting [9]) were 4.3 ppm and 4.27 µM, respectively.
For the molecule `CCOCCOC(=O)/C(C#N)=C(\NCc1ccc(OCC)nn1)SC`, the inhibition of growth at 1500 g/ha with Medicago sativa [1] amounted to 24.2%; in the test with Amaranthus retroflexus [2] it was 56.8%; in the test on Brassica napus [3], 0%; with Medicago sativa [4] it was 0%; with Amaranthus retroflexus [5], 32.9%; in the test with Digitaria sanguinalis [6] it was 0%. Also, the inhibition of growth at 1500 g/ha with Brassica napus [7] is 64.6%; with Digitaria sanguinalis [8], 0.8%. The IC50 in the test with Spinacia oleracea is 12.29 ppm; in the test with Spinacia oleracea (setting [9]) it was 9.12 µM.
In the case of `CCOCCOC(=O)/C(C#N)=C(\NCc1ccc(OCC)nn1)C(C)C`, the inhibition of growth at 1500 g/ha in the test with Medicago sativa [1] amounted to 50.7%; in the test on Amaranthus retroflexus [2], 54%; in the test with Brassica napus [3] it was 44.9%; in the test with Medicago sativa [4], 0%; with Amaranthus retroflexus [5], 70.2%; with Digitaria sanguinalis [6], 26.7%. Also, the inhibition of growth at 1500 g/ha in the test on Brassica napus [7] turned out to be 100%; in the test on Digitaria sanguinalis [8], 57.6%.
In the case of `CCOCCOC(=O)/C(C#N)=C(\NCc1ccc(N2CCOCC2)nn1)SC`, the inhibition of growth at 1500 g/ha with Medicago sativa [1] came to 32.8%; in the test on Amaranthus retroflexus [2], 13.5%; in the test on Brassica napus [3] it was 10.9%; with Medicago sativa [4], 10.1%; in the test with Amaranthus retroflexus [5], 24%; with Digitaria sanguinalis [6], 6.9%. In addition, the values for the inhibition of growth at 1500 g/ha in the test on Brassica napus [7] and with Digitaria sanguinalis [8] were 18.1% and 2.4%, respectively.
As to `CCOCCOC(=O)/C(C#N)=C(\NCc1ccc(N2CCOCC2)nn1)C(C)C`, the inhibition of growth at 1500 g/ha worked out at 15.2% in the test on Medicago sativa [1]; 5.4% in the test on Amaranthus retroflexus [2]; 49.8% in the test with Brassica napus [3]; 2.6% in the test with Medicago sativa [4]; 19.1% in the test on Amaranthus retroflexus [5]; 22.8% in the test on Digitaria sanguinalis [6]. For the same molecule, the inhibition of growth at 1500 g/ha came to 85.4% with Brassica napus [7] and 13.6% in the test with Digitaria sanguinalis [8].
Turning to `CCOCCOC(=O)/C(C#N)=C(\NCc1cnc(OC)nc1)SC`, the inhibition of growth at 1500 g/ha in the test on Medicago sativa [1] turned out to be 45.1%; in the test with Amaranthus retroflexus [2] it was 58.1%; with Brassica napus [3] it was 42.4%; in the test on Medicago sativa [4], 42.8%; in the test with Amaranthus retroflexus [5], 15.5%; in the test on Digitaria sanguinalis [6], 26%. The inhibition of growth at 1500 g/ha worked out at 28.8% in the test on Brassica napus [7] and 2.2% in the test with Digitaria sanguinalis [8]. Besides, the IC50 was 3.79 ppm in the test on Spinacia oleracea and 3.8 µM with Spinacia oleracea (setting [9]).
For `CCOCCOC(=O)/C(C#N)=C(/CC)NCc1cnc(OC)nc1`, the inhibition of growth at 1500 g/ha in the test on Medicago sativa [1] came to 26%; in the test with Amaranthus retroflexus [2] it was 34.6%; in the test with Brassica napus [3] it was 51.5%; in the test on Medicago sativa [4] it was 29.4%; in the test with Amaranthus retroflexus [5] it was 20.7%; in the test on Digitaria sanguinalis [6] it was 36%. The inhibition of growth at 1500 g/ha with Brassica napus [7] amounted to 63.7%; in the test with Digitaria sanguinalis [8], 2.2%.

The record behind these values is ChEMBL document CHEMBL3045046, “Synthesis, herbicidal activities, and 3D-QSAR of 2-cyanoacrylates containing aromatic methylamine moieties” (J Agric Food Chem, 2008).
